Data set [1] has as its system Staphylococcus aureus. Description: Potency index, ratio of MIC for norfloxacin to MIC for compound against quinolone-resistant Staphylococcus aureus CCARM 3505 incubated for 24 hrs serial dilution method. It is filed as functional.
The test system of data set [2] is Escherichia coli. The data set is described as follows: Antibacterial activity against Escherichia coli 1356 incubated for 24 hrs serial dilution method. The settings on record: Escherichia coli, 1356, 24 h. In kind it is functional.
For data set [3], the system named is Staphylococcus aureus. The data set is described as follows: Antibacterial activity against Staphylococcus aureus RN 4220 incubated for 24 hrs serial dilution method. It is filed as functional. The settings on record: RN 4220, 24 h.
Data set [4] concerns Staphylococcus aureus. The data set is described as follows: Potency index, ratio of MIC for oxacillin to MIC for compound against multidrug-resistant Staphylococcus aureus CCARM 3167 incubated for 24 hrs serial dilution method. It is filed as functional.
Data set [5] has as its system Staphylococcus aureus. The data set is described as follows: Antibacterial activity against Staphylococcus aureus KCTC 209 incubated for 24 hrs serial dilution method. In kind it is functional. The following applies: KCTC 209, 24 h.
Data set [6] concerns Staphylococcus aureus. The data set is described as follows: Antibacterial activity against quinolone-resistant Staphylococcus aureus CCARM 3505 incubated for 24 hrs serial dilution method. It is filed as functional. The following applies: CCARM 3505, 24 h.
Data set [7] concerns Staphylococcus aureus. Description: Potency index, ratio of MIC for oxacillin to MIC for compound against multidrug-resistant Staphylococcus aureus CCARM 3506 incubated for 24 hrs serial dilution method. It is filed as functional.
Data set [8] relates to Staphylococcus aureus. Description: Antibacterial activity against multidrug-resistant Staphylococcus aureus CCARM 3506 incubated for 24 hrs serial dilution method. It is filed as functional. The settings on record: CCARM 3506, 24 h.
In data set [9] the test system is Staphylococcus aureus. Description: Antibacterial activity against quinolone-resistant Staphylococcus aureus CCARM 3519 incubated for 24 hrs serial dilution method. It is filed as functional. The following applies: CCARM 3519, 24 h.
In data set [10] the test system is Staphylococcus aureus. Description: Potency index, ratio of MIC for norfloxacin to MIC for compound against multidrug-resistant Staphylococcus aureus CCARM 3506 incubated for 24 hrs serial dilution method. In kind it is functional.
Data set [11] deals with Staphylococcus aureus. The data set is described as follows: Antibacterial activity against Staphylococcus aureus KCTC 503 incubated for 24 hrs serial dilution method. The settings on record: KCTC 503, 24 h. In kind it is functional.
Data set [12] relates to Staphylococcus aureus. Description: Potency index, ratio of MIC for norfloxacin to MIC for compound against multidrug-resistant Staphylococcus aureus CCARM 3167 incubated for 24 hrs serial dilution method. In kind it is functional.
Data set [13] has as its system Staphylococcus aureus. Description: Potency index, ratio of MIC for norfloxacin to MIC for compound against quinolone-resistant Staphylococcus aureus CCARM 3519 incubated for 24 hrs serial dilution method. It is filed as functional.
The subject of data set [14] is Staphylococcus aureus. Description: Potency index, ratio of MIC for oxacillin to MIC for compound against quinolone-resistant Staphylococcus aureus CCARM 3519 incubated for 24 hrs serial dilution method. In kind it is functional.
The test system of data set [15] is Staphylococcus aureus. The data set is described as follows: Potency index, ratio of MIC for oxacillin to MIC for compound against quinolone-resistant Staphylococcus aureus CCARM 3505 incubated for 24 hrs serial dilution method. It is filed as functional.
In data set [16] the test system is Staphylococcus aureus. Description: Antibacterial activity against multidrug-resistant Staphylococcus aureus CCARM 3167 incubated for 24 hrs serial dilution method. The following applies: CCARM 3167, 24 h. In kind it is functional.
In data set [17] the test system is HeLa. The data set is described as follows: Toxicity against human HeLa cells at 1 ug/ml incubated for 48 hrs by MTT assay. In kind it is cell-based. A digest of the protocol:
(§1)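 HeLa cells kept in DMEM with 10% FBS and penicillin-streptomycin (100 U/mL) at 37 °C, 5% CO₂, split with 0.25% trypsin at 80–90% confluence. After 3 passages, about 1 × 10⁴ cells per well were seeded and left overnight to attach. Compound exposure 48 h. MTT (5 mg/mL in PBS) added for 4 h, formazan dissolved in DMSO, OD read at 570 nm.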
A general note: Tetrazolium assays rely on reduction of a dye to a coloured formazan, in cell work by metabolically active cells.

Data set [18] relates to HeLa. The data set is described as follows: Toxicity against human HeLa cells at 2 ug/ml incubated for 48 hrs by MTT assay. It is filed as cell-based. An outline of the steps: as §1
Data set [19] can be described thus: Toxicity against human HeLa cells incubated for 48 hrs by MTT assay. In kind it is cell-based. An outline of the steps:
as §1

Data set [20] concerns Staphylococcus aureus. The data set is described as follows: Antibacterial activity against quinolone-resistant Staphylococcus aureus CCARM 3505 at 64 ug/ml incubated for 24 hrs serial dilution method. It is filed as functional, organism-based.
Data set [21] relates to Staphylococcus aureus. The data set is described as follows: Antibacterial activity against Staphylococcus aureus RN 4220 at 64 ug/ml incubated for 24 hrs serial dilution method. In kind it is functional, organism-based.
For data set [22], the system named is Staphylococcus aureus. The data set is described as follows: Antibacterial activity against Staphylococcus aureus KCTC 503 at 64 ug/ml incubated for 24 hrs serial dilution method. In kind it is functional, organism-based.
Data set [23] concerns Staphylococcus aureus. The data set is described as follows: Antibacterial activity against quinolone-resistant Staphylococcus aureus CCARM 3519 at 64 ug/ml incubated for 24 hrs serial dilution method. It is filed as functional, organism-based.
Data set [24] deals with Escherichia coli. Description: Antibacterial activity against Escherichia coli 1356 at 64 ug/ml incubated for 24 hrs serial dilution method. It is filed as functional, organism-based.
In data set [25] the test system is Staphylococcus aureus. Description: Antibacterial activity against multidrug-resistant Staphylococcus aureus CCARM 3167 at 64 ug/ml incubated for 24 hrs serial dilution method. It is filed as functional, organism-based.
For data set [26], the system named is Staphylococcus aureus. The data set is described as follows: Antibacterial activity against Staphylococcus aureus KCTC 209 at 64 ug/ml incubated for 24 hrs serial dilution method. It is filed as functional, organism-based.
Data set [27] deals with Staphylococcus aureus. The data set is described as follows: Antibacterial activity against multidrug-resistant Staphylococcus aureus CCARM 3506 at 64 ug/ml incubated for 24 hrs serial dilution method. It is filed as functional, organism-based.

Converted amounts (≈) assume the structure as drawn. The source made the active and inactive calls. No cut-off for these calls is given here.

In the case of `Cc1ccc(Oc2c(/C=C3\SC(=S)N([C@@H](Cc4c[nH]c5ccccc45)C(=O)O)C3=O)c(C)nn2-c2ccccc2)c(C)c1`, the Ratio was 4 in data set [1]; 64 in data set [4]; 64 in data set [7]; 4 in data set [10]; 4 in data set [12]; 4 in [13]. The Ratio in data set [14] and in data set [15] was 64 in each case. In addition, the MIC is over 64 µg/mL in data set [2]; 2 µg/mL (≈ 3.29 µM) in data set [3]; over 64 µg/mL in [5]; 1 µg/mL (≈ 1.64 µM) in data set [6]; 1 µg/mL (≈ 1.64 µM) in data set [8]; 1 µg/mL (≈ 1.64 µM) in data set [9]. In addition, the MIC is over 64 µg/mL in data set [11] and 1 µg/mL (≈ 1.64 µM) in data set [16].

Consider `Cc1nn(-c2ccccc2)c(Oc2ccc(Cl)cc2Cl)c1/C=C1\SC(=S)N([C@@H](Cc2c[nH]c3ccccc23)C(=O)O)C1=O`, for which the Ratio came out at 4 in [1]; 64 in data set [4]; 64 in [7]; 4 in [10]; 4 in data set [12]; 4 in [13]. Further, the Ratio in data set [14] and in data set [15] was 64 throughout. For the same molecule, the MIC was over 64 µg/mL in data set [2]; 2 µg/mL (≈ 3.08 µM) in data set [3]; over 64 µg/mL in data set [5]; 1 µg/mL (≈ 1.54 µM) in [6]; 1 µg/mL (≈ 1.54 µM) in [8]; 1 µg/mL (≈ 1.54 µM) in data set [9]. Further, the MIC in data set [11] is over 64 µg/mL; in data set [16], 1 µg/mL (≈ 1.54 µM). Further, the Activity result in data set [17] and in data set [18] was “Non-toxic” in each case. In data set [19] (read-out: IC50), the IC50 at 48 h worked out at 5.76 µg/mL (≈ 8.87 µM).

Take `Cc1nn(-c2ccccc2)c(Oc2ccccc2Cl)c1C=O`: the result in [20], in data set [21], in data set [22], in [23], in data set [24] and in data set [25] was inactive. Besides, the outcome in data set [26] and in data set [27] was inactive.

In the case of `Cc1nn(-c2ccccc2)c(Oc2ccc(Br)cc2)c1/C=C1\SC(=S)N([C@@H](Cc2c[nH]c3ccccc23)C(=O)O)C1=O`, the Ratio in data set [1] was determined as 4; in data set [4], 64; in [7] it was 64; in [10] it was 4; in data set [12], 4; in data set [13], 4. Further, the Ratio in [14] and in data set [15] was 64 each time. Moreover, the MIC was over 64 µg/mL in [2]; 2 µg/mL (≈ 3.03 µM) in data set [3]; over 64 µg/mL in [5]; 1 µg/mL (≈ 1.52 µM) in data set [6]; 1 µg/mL (≈ 1.52 µM) in data set [8]; 1 µg/mL (≈ 1.52 µM) in data set [9]. In addition, the MIC in [11] is over 64 µg/mL; in data set [16], 1 µg/mL (≈ 1.52 µM).

With `Cc1nn(-c2ccccc2)c(Oc2ccc(Cl)cc2Cl)c1C=O`, the outcome in data set [20], in data set [21], in [22], in data set [23], in [24] and in data set [25] was inactive. Moreover, the result in data set [26] and in [27] was inactive.

Turning to `Cc1nn(-c2ccccc2)c(Oc2ccc(Cl)cc2)c1C=O`, the outcome in data set [20], in data set [21], in [22], in [23], in data set [24] and in data set [25] was inactive. The outcome in data set [26] and in [27] was inactive.

Consider `COc1ccccc1Oc1c(C=O)c(C)nn1-c1ccccc1`, for which the outcome in data set [20], in data set [21], in data set [22], in [23], in [24] and in [25] was inactive. Moreover, the result in [26] and in data set [27] was inactive.

For `Cc1nn(-c2ccccc2)c(Oc2ccc3ccccc3c2)c1C=O`, the outcome in data set [20], in data set [21], in data set [22], in [23], in [24] and in [25] was inactive. Moreover, the outcome in data set [26] and in data set [27] was inactive.

As to `Cc1nn(-c2ccccc2)c(Oc2cccc(C(F)(F)F)c2)c1C=O`, the result in data set [20], in data set [21], in data set [22], in [23], in data set [24] and in data set [25] was inactive. Moreover, the outcome in data set [26] and in data set [27] was inactive.

With `Cc1nn(-c2ccccc2)c(Oc2ccc(Cl)cc2Cl)c1/C=C1\SC(=S)N([C@@H](Cc2ccccc2)C(=O)O)C1=O`, the Ratio is reported as 8 in [1]; 32 in data set [4]; 32 in data set [7]; 8 in [10]; 8 in data set [12]; 8 in data set [13]. The Ratio in data set [14] and in [15] was 32 throughout. In addition, the minimum inhibitory concentration (MIC) was over 64 µg/mL in data set [2]; 2 µg/mL (≈ 3.28 µM) in [3]; over 64 µg/mL in [5]; 2 µg/mL (≈ 3.28 µM) in data set [6]; 1 µg/mL (≈ 1.64 µM) in [8]; 2 µg/mL (≈ 3.28 µM) in data set [9]. The figures for the MIC in data set [11] and in [16] were over 64 µg/mL and 1 µg/mL (≈ 1.64 µM), respectively. Further, the Activity entry in data set [17] and in data set [18] was “Non-toxic” in each case. The same molecule gave an IC50 at 48 h in data set [19] of 3.54 µg/mL (≈ 5.8 µM).

For `Cc1nn(-c2ccccc2)c(Oc2ccccc2)c1C=O`, the outcome in data set [20], in [21], in data set [22], in data set [23], in data set [24] and in data set [25] was inactive. Besides, the outcome in [26] and in data set [27] was inactive.

Usually MIC stands for the least concentration at which growth counts as inhibited. For orientation: IC50 means the concentration at which inhibition is half-maximal.

The values above are taken from ChEMBL document CHEMBL2203015, “Synthesis and biological evaluation of 5-aryloxypyrazole derivatives bearing a rhodanine-3-aromatic acid as potential antimicrobial agents” (Bioorg Med Chem Lett, 2012).
